In PubChem BioAssay AID624038 (The Scripps Research Institute Molecular Screening Center, 2012):
Where “and” joins values, the source holds several entries; their conditions need not be identical. Equal entries are not always repeated. The campaign covered roughly 360,000 compounds. About 1,100 (0.31%) were called active.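 Rule for the calls: active = activation above the run cutoff, the mean activation of all test compounds plus 3 SD (cut at about 18% in these data); inactive = the rest.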 Only a selection was taken, and actives are over-represented in it overall. Some structures have more than one record in an assay (separate samples or runs), and their calls can disagree.

What follows are compounds tested against Muscarinic acetylcholine receptor M5 (Homo sapiens) (UniProt P08912) (assay: CHRM5 PAMs potentiating acetylcholine calcium signal – CHO-K1 cells, Fluo-8 calcium fluorescence, primary screen (AID 624038)). Conditions: CHO-K1 hM5, Fluo-8 calcium, ACh EC20 PAM; at 3 µM; stronger effect = higher value; 0% = ACh EC20, 100% = ACh EC100.
Sequence of Muscarinic acetylcholine receptor M5 (Homo sapiens) (P08912 whole entry, looked up): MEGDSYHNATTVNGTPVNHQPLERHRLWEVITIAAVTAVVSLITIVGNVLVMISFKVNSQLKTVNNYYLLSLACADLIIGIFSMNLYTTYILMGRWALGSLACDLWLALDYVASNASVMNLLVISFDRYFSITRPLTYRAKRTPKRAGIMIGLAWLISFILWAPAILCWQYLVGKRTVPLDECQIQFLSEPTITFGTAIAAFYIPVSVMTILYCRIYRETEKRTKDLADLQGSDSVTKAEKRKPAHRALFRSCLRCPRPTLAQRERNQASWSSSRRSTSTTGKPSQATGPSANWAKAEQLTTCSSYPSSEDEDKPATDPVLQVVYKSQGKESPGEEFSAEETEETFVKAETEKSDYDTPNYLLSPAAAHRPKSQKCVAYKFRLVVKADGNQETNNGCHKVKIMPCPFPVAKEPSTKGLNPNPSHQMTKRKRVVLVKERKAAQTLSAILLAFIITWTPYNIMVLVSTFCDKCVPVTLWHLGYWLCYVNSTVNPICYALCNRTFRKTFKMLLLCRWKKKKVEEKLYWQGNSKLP
Summary of the method: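 System: CHO-K1 hM5 cells. Reagent: acetylcholine, EC20 level. Compound dosing: single dose, 3 µM nominal final test concentration. Timing: Post-acetylcholine fluorescence recording 140 s. Detection: Fluo-8 calcium fluorescence. Read-out: % activation, ACh-normalized. Benchmarks: ACh EC20 and EC100 wells. Repeats: singlicate, one well per test compound.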
In the case of `Cc1cc(-n2cnc(-c3cn(C)nc3C)n2)no1`, the activation is reported as -0.03% (inactive). With `COc1ccc2c(c1OC)C(=O)OC2Nc1nc(-c2ccccc2)cs1` (configuration not stated) the activation was 4.62% (inactive). For `CC(C)(C)NC(=O)CN(C(=O)c1csnn1)c1ccccc1-c1ccccc1`, the activation was -2.48% (inactive). For `CC(=O)c1cnn(-c2cc(Oc3ccc(F)cc3)ncn2)c1C`, the activation was 0.64% (inactive). In the case of `CCOC(=O)c1cnc(-n2nc(C)cc2C)nc1NNc1cc(C)nc(-c2ccccc2)n1`, the activation is reported as 0.83% (inactive). In the case of `CCC(C)(C)n1nnnc1C(c1ccc(OC)c(OC)c1)N1CCN(C(=O)c2ccco2)CC1` (configuration not stated), the activation is reported as 4.04% (inactive). `CCCC(CNC(=O)COC(=O)C1=NNC(=O)CC1)c1ccc(Cl)cc1Cl` (configuration not stated) was tested, and the activation was 8.77% (inactive). `CCOc1ccc(C(=O)CCC(=O)Nc2ccncc2)cc1` was tested, and the activation was -11.9% (inactive). For `Cc1cccc(-n2nc3c(c2NC(=O)c2cc4ccccc4o2)CS(=O)(=O)C3)c1`, the activation was 0.74% (inactive). In the case of `COc1ccc(OCC(=O)NCCS(=O)(=O)N2CCN(c3ccc(F)cc3)CC2)cc1`, the activation is reported as 5.36% (inactive). `Cc1cccc(Nc2nc(-c3ccccc3)cs2)n1` was tested, and the activation was 22.1% (active). For `CC(C)Cn1cc(-c2cncc3nccn23)cn1`, the activation was -3.57% (inactive). In the case of `CN(C)/C(=N\OC(=O)c1ccccc1)c1nonc1N`, the activation is reported as -4.7% (inactive). With `CC1CN(CCCOc2ccccc2-c2ccccc2)CC(C)O1` (configuration not stated) the activation was 0.63% (inactive). For `Cc1ncn(C23CC4CC(CC(O)(C4)C2)C3)n1`, the activation was 19.2% (active). With `CCOc1ccccc1NC(=O)NC1CCCCCCC1` the activation was -0.6% (inactive). In the case of `CCCCNC(=O)OC1CC2CC1[C@H]1CCCCN1C2=O` (some centres not stated), the activation is reported as 0.25% (inactive). For `CC1(C)CC(=O)C(C=NCCN2CCN(C(=S)Nc3cccc(Cl)c3)CC2)=C(O)C1`, the activation was 0.98% (inactive). For `CCCCCCCCCCCCN1C(=O)CSC1c1cccnc1` (configuration not stated), the activation was 22.7% (active). In the case of `O=C(NNC(=O)C1CCC1)c1ccccc1`, the activation is reported as 2.72% (inactive). In the case of `CCCCSc1nnc(-c2ccc(C)cc2)o1`, the activation is reported as 19.1% (active). `CC(NC(=O)C(=O)Nc1nccs1)c1ccccc1` (configuration not stated) was tested, and the activation was 20.9% (active). `O=C(NC1CCCCC1)C1CCC(CNS(=O)(=O)c2ccccc2)CC1` (configuration not stated) was tested, and the activation was -2.41% (inactive). For `COc1ccc(-c2c(C#Cc3ccccc3)c3ccccc3n2C)cc1`, the activation was 0.62% (inactive). For `O=c1c2cc(-c3ccccc3)sc2nc2n1N=C(c1cccs1)CS2`, the activation was 9.65% (inactive). `CN(CC(=O)Nc1c(Cl)cccc1Cl)C(=O)CNC(=O)C1CCCCC1` was tested, and the activation was 7.43% (inactive). With `COC(=O)c1ccc(CN2CCC(CO)(Cc3ccc(OC)cc3)CC2)cc1` the activation was -13.3% (inactive). For `CCOC(=O)C1CCN(Cc2ccc(-c3ccccc3)cc2)CC1`, the activation was -6.76% (inactive). `COc1ccc(C(=O)NC2CCN(C(=O)Nc3ccc(F)cc3)CC2)cc1` was tested, and the activation was 1.29% (inactive). With `O=C1COc2ccc(C(=O)COC(=O)c3ccccc3Cl)cc2N1` the activation was -8.98% (inactive). In the case of `COCCNC(=O)C1CCCN(Cc2ccccc2Cl)CC1` (configuration not stated), the activation is reported as 0.83% (inactive). For `Cc1c(C(=O)Nc2cccc(-c3nnc4n3CCCCC4)c2)oc2ccccc12`, the activation was -11.2% (inactive). `Cc1ccc2nc3c(cc(C(=O)NCCc4ccccc4)c(=N)n3CC3CCCO3)c(=O)n2c1` (configuration not stated) was tested, and the activation was 2.81% (inactive). `Cc1cc(N2CCCC2)ccc1NC(=O)COc1ccc(Cl)cc1` was tested, and the activation was -6.11% (inactive). For `CCCCCCCCN1C(=O)[C@H](CC(=O)NCC23CC4CC(CC(C4)C2)C3)C[C@@]2(C(=O)OC)CCCCC=C12`, the activation was -2.23% (inactive). `CCOC(=O)C1=C(C)OC(N)=C(C#N)C1c1cncc(-c2ccc(F)cc2)c1` (configuration not stated) was tested, and the activation was -7.72% (inactive). In the case of `CCCc1nc(N2CCN(C)CC2)c2sc(=S)n(-c3ccccc3)c2n1`, the activation is reported as -2.27% (inactive). For `Brc1cccc(-c2nnc3n2CCC3)c1`, the activation was -2.96% (inactive). In the case of `Cc1c(C(=O)NCC2CC2)sc(=O)n1Cc1cccc(F)c1`, the activation is reported as 2.84% (inactive). For `COc1ccc(NC(=O)C(C)SCc2ccccc2)cc1` (configuration not stated), the activation was 3.94% (inactive). With `O=C(OC12CC3CC(CC(C3)C1)C2)c1ccc(NCc2cc(O)ccc2O)cc1` the activation was 21.9% (active). `Cc1cc(C)cc(NC(=O)N2CCC(NC(=O)c3ccc(F)cc3)CC2)c1` was tested, and the activation was 18.7% (active). With `CC(=O)Nc1ccc(N2C(=O)CCC2=O)cc1C` the activation was 30.9% (active). `O=C(COC(=O)/C=C/c1nc2ccccc2s1)Nc1ccccc1Oc1ccccc1` was tested, and the activation was 1.93% (inactive). `CC(C)(C)OC(=O)C[C@@H]1C/C=C\C[C@H](CC(=O)N[C@@H](CO)Cc2ccccc2)C(=O)N[C@H](Cc2ccccc2)COC1=O` was tested, and the activation was -0.44% (inactive). In the case of `Cc1ccc(NC(=O)CSc2nnc(CNC(=O)c3ccccc3F)o2)cc1`, the activation is reported as 0.28% (inactive). For `O=C(NC(=S)N1CCCCC1c1cccnc1)c1ccccc1` (configuration not stated), the activation was 5.16% (inactive). `CC(C)C(=O)N1CCN(CCN=CC2=C(O)CC(c3ccco3)CC2=O)CC1` (configuration not stated) was tested, and the activation was 18.8% (active) and 2.37% (inactive). `O=C(NNS(=O)(=O)c1c(F)cc(F)c(Cl)c1F)C12CC3CC(CC(C3)C1)C2` was tested, and the activation was -0.38% (inactive). For `CN(C(=O)COC(=O)c1cc(-c2ccco2)nc2ccccc12)C1CCS(=O)(=O)C1` (configuration not stated), the activation was 2.3% (inactive). With `CN(C)c1ccc(/C=N/NC(=O)c2ccc(Cn3cc(Br)cn3)o2)cc1` the activation was -6.88% (inactive). In the case of `CCCCCNC(=O)C1C(=O)Nc2ccccc2C(=O)N1C(C)(C)C` (configuration not stated), the activation is reported as 7.08% (inactive). `Cc1ccc(NC(=O)CSc2nnc(CNC(=O)c3ccccc3F)o2)cc1Cl` was tested, and the activation was -1.76% (inactive). `COc1cccc(N(CC(=O)N2CCc3ccccc3C2)S(C)(=O)=O)c1` was tested, and the activation was -6.56% (inactive). `CCc1nc2ccc(C(=O)N3CCC(O)(Cc4ccccc4)CC3)cn2c1N(C)C(=O)Cc1ccccc1` was tested, and the activation was 1.27% (inactive). `COc1ccc(NC(=O)CNC(=O)Cn2ccc3ccccc3c2=O)c(OC)c1` was tested, and the activation was 0.07% (inactive). `CCOc1ccc(N2C(=O)CC(N(CCc3ccc(OC)c(OC)c3)C(=S)Nc3ccccc3)C2=O)cc1` (configuration not stated) was tested, and the activation was 21.9% (active). With `CCCCN(CC)CCNC(=O)c1[nH]c(C)c(C(C)=O)c1C` the activation was -11.2% (inactive). In the case of `CCCc1nc(-c2cc3cc(C)ccc3[nH]c2=O)no1`, the activation is reported as 25% (active). For `O=C(Nc1cccc(C(=O)O)c1)/C(=C\c1ccccc1)NC(=O)c1ccc(Br)o1`, the activation was -2.27% (inactive). In the case of `COc1ccc(NS(=O)(=O)c2ccc(C)c(C(=O)N(C)Cc3ccc(OC)cc3OC)c2)cc1`, the activation is reported as -3.1% (inactive). In the case of `COCCNC(=O)c1onc(CSc2cccc(C)c2)c1C(=O)O`, the activation is reported as -3.85% (inactive). For `O=C(CCN1C(=O)[C@@H]2Cc3ccccc3CN2C1=O)NCc1ccccc1`, the activation was 21.5% (active). `CCOc1ccc(OCc2cccc(C(=O)N(CC)CC)c2)cc1` was tested, and the activation was -1.6% (inactive). With `COc1ccccc1C(=O)NC(=S)Nc1ccc(N2CCOCC2)cc1` the activation was 4.29% (inactive). For `Cc1cccc(C(=O)NC2CCN(CC(=O)Nc3cccc(Cl)c3)CC2)c1`, the activation was -2.77% (inactive). In the case of `Cc1ccc(S(=O)(=O)N(C)C)cc1NC(=O)CN1c2cccc3cccc(c23)S1(=O)=O`, the activation is reported as -2.16% (inactive). With `C=CCn1c(=S)[nH]c2scc(-c3ccco3)c2c1=O` the activation was -1.04% (inactive). With `O=C(NC1=NCCS1)c1ccc(Cl)s1` the activation was 2.85% (inactive). `CC(=O)N1c2ccc(S(=O)(=O)N3CCC(C(=O)NC4CCCCC4C)CC3)cc2CC1C` (configuration not stated) was tested, and the activation was -5.55% (inactive). With `CCNc1nc(NCC)nc(N(C)n2cnnc2)n1` the activation was 1.44% (inactive). With `COc1cc(OC)cc(C(=O)NCC(=O)OCC(=O)NC(C)CCc2ccccc2)c1` (configuration not stated) the activation was 21.1% (active).
